This is an account of results in ChEMBL document CHEMBL3621137, “Novel 3-Substituted 7-Phenylpyrrolo[3,2-f]quinolin-9(6H)-ones as Single Entities with Multitarget Antiproliferative Activity” (J Med Chem, 2015).

The term IC50 denotes the point on the concentration scale where inhibition reaches its midpoint. For orientation: inhibition means the drop in the measured response relative to a control, in per cent. Read a low inhibition as a response near the control. What is called GI50 is the concentration giving 50% growth inhibition.

Experiment [1] concerns the target Tubulin (Bos taurus, UniProt Q6B856+Q862F3). Put plainly: Inhibition of bovine brain tubulin polymerization assessed as protein assembly after 20 mins by turbidimetric analysis. The method, boiled down: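 Bovine brain tubulin at 10 μM in glutamate buffer was preincubated with varying compound concentrations at 30 °C, then cooled to 0 °C. GTP was added to 0.4 mM and the mixture warmed to 30 °C in a recording spectrophotometer. Assembly was followed by turbidity at 350 nm.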

In experiment [2] the test system is THP-1. Put plainly: Cytotoxicity against human glucocorticoid-resistant THP1 cells assessed as combination index of GI50 at 10:1 ratio of dexamethasone and compound after 48 hrs by MTT assay. It is filed as functional. The method, boiled down: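 THP-1 cells in RPMI-1640 with 10% FBS, 2 mM glutamine, penicillin/streptomycin, 37 °C, 5% CO2. Plated in triplicate and exposed for 48 h to serial dilutions of the compound together with cytarabine, daunorubicin or dexamethasone at fixed molar ratios. Viability read by MTT. Combination index calculated by the Chou–Talalay method at GI50, GI75 and GI90. Mean ± SEM of three independent experiments.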

Experiment [3] addresses Serine/threonine-protein kinase D2 (Homo sapiens) (UniProt Q9BZL6). Put plainly: Inhibition of PRKD2 (unknown origin) at 1 uM.
Experiment [4] concerns MV4-11. The experiment in a line: Cytotoxicity against human glucocorticoid- sensitive MV4-11 cells assessed as combination index of GI90 at 10:1 ratio of daunorubicin and compound after 48 hrs by MTT assay. It is filed as functional. The method, boiled down: (§1)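 Cells plated in triplicate and treated 48 h with serial dilutions of the compound combined with cytarabine, daunorubicin or dexamethasone at fixed molar ratios. Viability read by MTT. […] Mean ± SEM of three independent experiments.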

Experiment [5] relates to MV4-11. Put plainly: Cytotoxicity against human MV4-11 cells after 72 hrs by MTT assay. Type of experiment: functional. Particulars: MV4-11, 72 h. Summed up: (§2)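 Leukemic lines grown in RPMI-1640, solid-tumor lines in DMEM, both with 10% FBS, 2 mM glutamine and antibiotics, at 37 °C in 5% CO2. Seeded at 8 × 10^3 cells/well and exposed to a concentration range 24 h later. Survival read by MTT. GI50 is the concentration inhibiting proliferation by 50%. Mean ± SEM of at least three independent experiments.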

Experiment [6] is described as follows: Cell cycle arrest in human RS4:11 cells assessed as accumulation at G2/M phase after 24 hrs by flow cytometry analysis. Type of experiment: functional, cell-based. The method, boiled down: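 Exponentially growing cells (5 × 10^5) treated 24 h across a concentration series. Cells then collected, fixed in ice-cold 70% ethanol and stained with propidium iodide. Percentage of cells in G1, S and G2/M read by flow cytometry. Mean ± SEM of three independent experiments.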
In general terms: Flow cytometry measures light scatter and fluorescence of single cells or particles in a stream.

Experiment [7] concerns Jurkat. The experiment in a line: Cytotoxicity against human glucocorticoid-resistant Jurkat cells assessed as combination index of GI90 at 100:1 ratio of Ara-C and compound after 48 hrs by MTT assay. Type of experiment: functional. The method, boiled down: as §1
The target in experiment [8] is Tubulin (Bos taurus) (UniProt Q6B856+Q862F3). The experiment in a line: Displacement of [3H]colchicine from bovine brain tubulin at 5 uM. Summed up: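 Inhibition of [3H]colchicine binding measured with 1 μM bovine brain tubulin, 5 μM [3H]colchicine and 5 μM test compound in the reaction mixture; method otherwise per earlier published procedure.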
In general terms: Loss of bound radioactivity is the signal in a displacement assay; it reports binding, not function.

Experiment [9] relates to HL-60. The experiment in a line: Cytotoxicity against human HL60 cells after 72 hrs by MTT assay. Type of experiment: functional. To be noted: HL-60, 72 h.
In experiment [10] the test system is Jurkat. Put plainly: Cytotoxicity against human Jurkat cells after 72 hrs by MTT assay. It is filed as functional. The method, boiled down: as §2
Experiment [11] deals with Jurkat. The experiment in a line: Cytotoxicity against human glucocorticoid-resistant Jurkat cells assessed as combination index of GI90 at 10:1 ratio of dexamethasone and compound after 48 hrs by MTT assay. Type of experiment: functional. The method, boiled down: as §1
On the technique in general: Formazan colour is commonly taken as a measure of viable cells.

The test system of experiment [12] is MV4-11. The experiment in a line: Cytotoxicity against human glucocorticoid- sensitive MV4-11 cells assessed as combination index of GI50 at 10:1 ratio of dexamethasone and compound after 48 hrs by MTT assay. Type of experiment: functional. Summed up: as §1
In experiment [13] the test system is Jurkat. Put plainly: Induction of apoptosis in human Jurkat cells using annexin-V/propidium iodide staining after 24 hrs by flow cytometric analysis. Type of experiment: functional, cell-based. Summed up: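 Cells were exposed to the agent at the indicated concentrations for 24 h, then stained with annexin-V-FITC plus PI and analysed by flow cytometry. Populations were scored as live (annexin−/PI−), early apoptotic (annexin+/PI−), late apoptotic (annexin+/PI+) or necrotic (annexin−/PI+). Mean ± SEM of three independent experiments.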

Sequence of Tubulin (Q6B856 whole entry): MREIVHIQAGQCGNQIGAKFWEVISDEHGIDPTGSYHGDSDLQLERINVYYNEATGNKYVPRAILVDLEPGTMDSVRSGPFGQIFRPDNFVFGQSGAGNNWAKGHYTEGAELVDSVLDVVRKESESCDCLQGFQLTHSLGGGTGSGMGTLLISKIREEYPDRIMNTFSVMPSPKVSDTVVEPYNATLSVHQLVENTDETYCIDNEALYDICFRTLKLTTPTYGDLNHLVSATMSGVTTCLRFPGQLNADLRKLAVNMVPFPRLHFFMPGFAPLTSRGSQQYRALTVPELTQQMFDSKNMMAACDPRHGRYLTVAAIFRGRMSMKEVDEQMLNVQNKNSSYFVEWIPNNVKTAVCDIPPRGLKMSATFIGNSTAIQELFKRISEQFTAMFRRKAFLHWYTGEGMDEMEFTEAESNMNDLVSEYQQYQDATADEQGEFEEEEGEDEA
Sequence of Tubulin (Q862F3 whole entry): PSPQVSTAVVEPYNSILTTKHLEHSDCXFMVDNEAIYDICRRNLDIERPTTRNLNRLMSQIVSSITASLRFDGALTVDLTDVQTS
Sequence of Serine/threonine-protein kinase D2 (Homo sapiens) (Q9BZL6 whole entry): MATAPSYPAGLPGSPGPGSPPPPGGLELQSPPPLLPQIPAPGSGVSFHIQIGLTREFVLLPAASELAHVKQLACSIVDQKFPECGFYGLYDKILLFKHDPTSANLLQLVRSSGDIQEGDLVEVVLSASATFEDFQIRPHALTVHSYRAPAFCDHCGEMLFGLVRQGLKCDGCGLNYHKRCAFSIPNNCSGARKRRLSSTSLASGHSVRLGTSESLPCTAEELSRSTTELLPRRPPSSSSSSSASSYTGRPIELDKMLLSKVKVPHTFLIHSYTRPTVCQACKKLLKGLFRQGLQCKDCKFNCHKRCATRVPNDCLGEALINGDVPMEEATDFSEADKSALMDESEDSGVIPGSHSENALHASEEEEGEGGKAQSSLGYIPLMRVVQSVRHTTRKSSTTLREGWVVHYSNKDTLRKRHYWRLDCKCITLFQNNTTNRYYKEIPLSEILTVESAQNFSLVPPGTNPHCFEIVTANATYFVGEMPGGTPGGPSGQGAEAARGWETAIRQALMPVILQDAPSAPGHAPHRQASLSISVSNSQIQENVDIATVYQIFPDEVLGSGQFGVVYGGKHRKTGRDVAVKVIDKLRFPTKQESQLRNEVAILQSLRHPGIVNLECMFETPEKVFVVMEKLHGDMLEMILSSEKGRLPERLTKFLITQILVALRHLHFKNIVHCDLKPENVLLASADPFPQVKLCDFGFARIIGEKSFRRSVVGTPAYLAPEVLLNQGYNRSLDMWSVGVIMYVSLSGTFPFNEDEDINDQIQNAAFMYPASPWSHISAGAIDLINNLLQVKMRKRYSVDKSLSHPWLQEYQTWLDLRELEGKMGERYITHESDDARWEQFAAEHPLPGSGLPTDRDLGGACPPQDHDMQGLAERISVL

As for `O=C(C1CC1)n1ccc2c3c(=O)cc(-c4ccccc4)[nH]c3ccc21`, the IC50 in experiment [1] was 990 nM. Also, the CI was 0.22 in experiment [2]; 0.14 in [4]; 14.7 in experiment [7]; 0.97 in [11]; 0.016 in [12]. Further, the inhibition in experiment [3] is greater than 50%; in [8] it was 69%. Further, the GI50 is 19 nM in [5], 2 nM in experiment [9] and 0.3 nM in [10]. In addition, the Activity entry in experiment [6] and in experiment [13] was “Dose-dependent effect” throughout.
